The text below walks through data of ChEMBL document CHEMBL3400013, “Synthesis and biological activity evaluation of hydrazone derivatives based on a Tröger's base skeleton” (Bioorg Med Chem, 2015).

Data set [1] deals with Escherichia coli. As to the kind of experiment: Antimicrobial activity against multidrug-resistant Escherichia coli C/16702 up to 200 uM after 24 to 48 hrs by broth microdilution method. The class given is functional, organism-based. On the technique in general: Dilution methods test growth across graded concentrations, often in twofold steps.
The subject of data set [2] is BJ. In words: Selectivity index, ratio of IC50 for human BJ cells to IC50 for human K562 cells. Type of data set: functional.
The nature of data set [3]: Metal chelating activity of the compound assessed as formation of Cr3+ complex by UV-vis spectrometry. Type of data set: physicochemical.
A short description of data set [4]: Metal chelating activity of the compound assessed as formation of Mn2+ complex by UV-vis spectrometry. The class given is physicochemical.
In data set [5] the test system is Staphylococcus haemolyticus. As to the kind of experiment: Antimicrobial activity against methicillin-resistant Staphylococcus haemolyticus A1/16568 up to 200 uM after 24 to 48 hrs by broth microdilution method. The class given is functional, organism-based.
Data set [6] is described as follows: Cytostatic activity against human CEM-DNR cells after 72 hrs by MTT assay. The class given is functional, cell-based. A digest of the protocol:
(§1)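 Cells were seeded at 25,000–30,000 per well and pre-incubated for 24 h at 37°C in 5% CO2. Four-fold compound dilutions were added in duplicate and incubated for 72 h. MTT was added for 1–4 h, and formazan was dissolved in 10% aq SDS (pH 5.5) overnight at 37°C. OD was read at 540 nm. IC50 came from dose-response curves, mean ± SD of eight independent experiments.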
(In general: Formazan colour is commonly taken as a measure of viable cells.)

Data set [7] has as its system BJ. In words: Selectivity index, ratio of IC50 for human BJ cells to IC50 for human CEM-DNR cells. Type of data set: functional.
Data set [8] has as its system CCRF-CEM. In words: Cell cycle arrest in human CCRF-CEM cells assessed as accumulation at G0/G1 phase at IC50 after 24 hrs by propidium iodide staining-based flow cytometry. Type of data set: functional. A digest of the protocol: (§2)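 Cells were then fixed in 70% ethanol, washed in hypotonic citrate buffer, treated with RNase (50 µg/mL) and stained with propidium iodide. Flow cytometry used a 488 nm laser. Apoptosis was scored as the percentage of particles with propidium content below G0/G1.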

The test system of data set [9] is Nucleic Acid. As to the kind of experiment: Binding affinity to DNA (unknown origin) assessed as DNA intercalation by UV-visible spectrophotometry in presence of Fe3+. The class given is nucleic-acid assay.
The subject of data set [10] is CCRF-CEM. As to the kind of experiment: Cell cycle arrest in human CCRF-CEM cells assessed as accumulation at G2/M phase at 5 times IC50 after 24 hrs by propidium iodide staining-based flow cytometry. The class given is functional. A digest of the protocol:
as §2

The test system of data set [11] is CCRF-CEM. As to the kind of experiment: Induction of apoptosis in human CCRF-CEM cells assessed as apoptotic cells at IC50 after 24 hrs by propidium iodide staining-based flow cytometry. The class given is functional. A digest of the protocol:
as §2

The subject of data set [12] is CCRF-CEM. In words: Cell cycle arrest in human CCRF-CEM cells assessed as accumulation at G2/M phase at IC50 after 24 hrs by propidium iodide staining-based flow cytometry. Type of data set: functional. A digest of the protocol:
as §2

The subject of data set [13] is Enterococcus faecalis. In words: Antimicrobial activity against Enterococcus faecalis CCM 4224 up to 200 uM after 24 to 48 hrs by broth microdilution method. Type of data set: functional, organism-based.
The test system of data set [14] is Pseudomonas aeruginosa. As to the kind of experiment: Antimicrobial activity against Pseudomonas aeruginosa CCM 395 up to 200 uM after 24 to 48 hrs by broth microdilution method. Type of data set: functional, organism-based.
Data set [15] deals with CCRF-CEM. In words: Cell cycle arrest in human CCRF-CEM cells assessed as accumulation at S phase at IC50 after 24 hrs by propidium iodide staining-based flow cytometry. The class given is functional. A digest of the protocol: as §2
A general note: A flow cytometer gives signals particle by particle.

For data set [16], the system named is MRC5. As to the kind of experiment: Cytostatic activity against human MRC5 cells after 72 hrs by MTT assay. The class given is ADME, cell-based. The settings on record: MRC5, 72 h. A digest of the protocol: as §1
Data set [17] is described as follows: Cytostatic activity against human p53-/- HCT116 cells after 72 hrs by MTT assay. The class given is functional, cell-based. The settings on record: HCT-116, 72 h. A digest of the protocol: as §1
In data set [18] the test system is Candida albicans. As to the kind of experiment: Antifungal activity against Candida albicans up to 200 uM after 24 to 48 hrs by broth microdilution method. The class given is functional, organism-based.
The subject of data set [19] is Pseudomonas aeruginosa. In words: Antimicrobial activity against multidrug-resistant Pseudomonas aeruginosa A/16575 up to 200 uM after 24 to 48 hrs by broth microdilution method. The class given is functional, organism-based.
The subject of data set [20] is CCRF-CEM. In words: Induction of apoptosis in human CCRF-CEM cells assessed as inhibition of RNA synthesis after 24 hrs by propidium iodide/BrU staining by flow cytometry. Type of data set: functional, cell-based.
Data set [21] deals with Nucleic Acid. As to the kind of experiment: Binding affinity to DNA (unknown origin) assessed as DNA intercalation by UV-visible spectrophotometry in presence of Co2+. The class given is nucleic-acid assay.

Activity calls are given as the source filed them. The calls are words filed in the database; no cut-off is given here. Where only a bound is given, the exact number is not on record here.

One may read the IC50 as the concentration that inhibits the measured activity by half. High values mean weaker potency, low ones greater potency. Regarding `O=C(N/N=C/c1nccc2ccccc12)c1ccc2c3c(ccc2c1)N1Cc2c(ccc4cc(C(=O)N/N=C/c5nccc6ccccc56)ccc24)N(C3)C1`, the outcome in [1], in data set [5], in data set [13], in [14], in [18] and in data set [19] was inactive. For the same compound, the “Ratio IC50” value is 121.9 in data set [2] and 15.9 in data set [7]. In addition, the Activity result was “Not Active” in data set [3]; “Not Active” in [4]; 46.09% in [8]; 13.57% in [10]; 8.4% in [11]; 15.35% in [12]. Further, in data set [15], the Activity is on record as 38.56%. The IC50 in [6] is 6.29 µM; in data set [16], greater than 100 µM; in data set [17], 25.3 µM. Also, the result in data set [9] and in data set [21] was Active. The inhibition result in [20] was “Dose-dependent effect”.
